Rows were chosen to be rich in hits. Some 4% of all compounds tested hit in one or more screens of this group.
KCNK3 block: human KCNK3 channel inhibitors, primary screen, CHO cells, FluxOR thallium flux, B-score; Potassium channel subfamily K member 3 (Homo sapiens), O14649; FluxOR fluorescence; stronger effect = lower value; B-score at 10 µM; hit rate 0.84% among 340,000; AID 602410, 2012;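 active = B-score under library mean minus 4 SD, starting fluorescence ratio at most library mean plus 5 SD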;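 note: more negative B-score means stronger inhibition of thallium flux through KCNK3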
PHOSPHO1 block: PubChem AID 1565; Phosphoethanolamine/phosphocholine phosphatase (Homo sapiens), Q8TCT1; recombinant PHOSPHO1, absorbance phosphatase assay; inhibition, % at 13.3 µM; hit rate 1.1% among 290,000; in the data active = inhibition above about 60%
Target sequence (Q8TCT1 whole entry, looked up): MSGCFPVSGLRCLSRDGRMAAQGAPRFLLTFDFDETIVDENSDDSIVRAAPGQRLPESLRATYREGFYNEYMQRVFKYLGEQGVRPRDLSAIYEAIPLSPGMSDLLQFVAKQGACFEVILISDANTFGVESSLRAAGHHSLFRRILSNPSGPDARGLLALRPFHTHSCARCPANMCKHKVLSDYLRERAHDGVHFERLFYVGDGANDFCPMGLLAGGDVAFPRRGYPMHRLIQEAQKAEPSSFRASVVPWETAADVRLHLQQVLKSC
KCNK9 inh: KCNK9 potassium channel inhibitors, primary screen, HEK293 cells, thallium flux; Potassium channel subfamily K member 9 (Homo sapiens), Q9NPC2; hit rate 1.2% among 310,000; AID 488922, 2010; B-score at 10 µM; FluxOR thallium flux fluorescence; stronger effect = lower value;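 active = ratio B-score over 3 SD below the library mean, with starting fluorescence within 5 SD of its mean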;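 note: negative B-score means less thallium flux so channel inhibition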
hERG rescue: hERG rescue from dofetilide block, primary screen, cell-based, CHO-hERG, FluxOR thallium flux, dofetilide IC70; Voltage-gated inwardly rectifying potassium channel KCNH2 (Homo sapiens), Q12809; dofetilide IC70 present; activation (rescue from dofetilide block), less the hit threshold, % at 10 µM; hit rate 0.51% among 310,000;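 active = activation above the mean of controls blocked by dofetilide plus 5 SD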;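 note: thallium influx through hERG after potassium depolarization seen as dye fluorescence rise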
KCNQ1 block: inhibitors of human KCNQ1 channel, primary screen, cell-based, thallium flux, high-throughput | Potassium voltage-gated channel subfamily KQT member 1 (Homo sapiens), P51787 | CHO-K1 KCNQ1, FluxOR thallium flux fluorescence; stronger effect = higher value | B-score at 10 µM | hit rate 1.3% among 310,000;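 active = compounds whose thallium flux B-score, printed positive for inhibition, exceeds three library SD while starting fluorescence stays within three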;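 note: channel opened by potassium depolarization with thallium stimulus after 20 min compound exposure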
KCNQ1 act: potentiators or activators of KCNQ1 channel, primary screen, cell-based, thallium flux, high-throughput; CHO-K1 KCNQ1, thallium flux FluxOR fluorescence; stronger effect = higher value; hit rate 0.35% among 310,000; B-score at 10 µM; Potassium voltage-gated channel subfamily KQT member 1 (Homo sapiens), P51787; AID 2648, 2010;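 active = fluorescence ratio B-score, a plate-corrected score, at least three library SD, with initial intensity B-score within 5 SD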
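System: Stable KCNQ1 CHO-K1 line | Incubation: 90 min dye loading and 20 min compound exposure, both at room temperature | Measure: Ratio B score | Medium: Assay buffer for compound exposure, DMSO matched across wells | Compound dosing: Single-concentration screen | Probe or stimulus: K+/Tl+ depolarizing stimulus | Measured by: Kinetic FluxOR fluorescence, 10 s baseline plus 110 s post-stimulus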
KCNK3 inh conf: retest of human KCNK3 channel inhibitors, confirmation, CHO cells, FluxOR thallium flux, triplicate | shares compounds with KCNK3 block | FluxOR fluorescence; 0% buffer, 100% carvedilol maximal block | ratio percent of control, % at 10 µM | hit rate 99% among 2,400;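 active = ratio percent of control, averaged over triplicates, above buffer control mean plus 5 SD, cut at about 64% in these data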;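 note: ratio is the fluorescence rise from min to max over baseline after thallium stimulus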
KCNK3 noninduced: thallium flux inhibition in non-induced cells, primary screen, counter-screen for KCNK3 inhibitor project, cell-based, non-induced KCNK3 line, FluxOR thallium, triplicate; non-induced KCNK3 parental cells; stronger effect = lower value; thallium flux ratio (lower = more inhibition) at 10 µM; shares compounds with KCNK3 block; hit rate 40% among 2,400;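 active = thallium flux ratio, averaged over three wells, more than 5 SD below the buffer control mean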;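 note: host cells are CHO cells without KCNK3 induction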
Of the large screens only hits and unclear results are named; the others gave an inactive call (follow-up assays come after a bar, where shown).

CNC(=S)NNC(=O)COc1ccc(C)c(C)c1	none
CN1CCN(C2=C(Cl)C(=O)c3ccccc3C2=O)CC1	KCNK3 block -14 (no result: PHOSPHO1 block, KCNK9 inh, hERG rescue, KCNQ1 block, KCNQ1 act) | KCNK3 inh conf 160 | KCNK3 noninduced 0.057
Cc1onc(-c2ccccc2)c1-c1ccnn1S(=O)(=O)c1ccc(Cl)cc1	KCNK3 block -9.43 | KCNK3 inh conf 103.3 | KCNK3 noninduced inactive
Oc1cccc(-c2nc3ccc4ccccc4c3c3c2CCC3)c1	KCNK3 block -19 | KCNK3 inh conf 111 | KCNK3 noninduced 0.15
Cc1onc(-c2ccccc2)c1C(=O)OCCOc1ccc([N+](=O)[O-])cc1[N+](=O)[O-]	KCNK3 block -10 | KCNK3 inh conf 92 | KCNK3 noninduced inactive
CC(c1cccs1)N(Cc1ccco1)C(=S)Nc1ccccc1Cl (configuration not stated)	KCNK3 block -9 | KCNK3 inh conf 107 | KCNK3 noninduced inactive
Cc1[nH]n(-c2ccccc2)c(=O)c1N=Nc1ccc2c(c1)OCCO2	none
CCCn1c(CNc2ccc(Br)cc2)nc2ccccc21	KCNK3 block -12 | KCNK3 inh conf 124 | KCNK3 noninduced 0.14
CCCNC(=O)NC(=O)COc1ccc(-c2ccc(C#N)cc2)cc1	none
N=C1/C(=C\c2ccc(-c3cc(Cl)cc(Cl)c3)o2)C(=O)N=C2SC=C(c3ccccc3)N12	none
Cc1cc(O)c(C(C)C)cc1NC(=O)c1cccc(Cl)c1	KCNK3 block -9 | KCNK3 inh conf 109 | KCNK3 noninduced inactive
C/C(=N\Nc1nccnc1Cl)c1ccc(Cl)c(Cl)c1	none
O=C(NCCSc1c[nH]c2ccccc12)c1c(F)cccc1F	KCNK3 block -10 | KCNK3 inh conf 101 | KCNK3 noninduced inactive
COc1ccccc1CNC(=O)c1sccc1-c1ccccc1	KCNK3 block -10 | KCNK3 inh conf 103 | KCNK3 noninduced inactive
Cc1cccc(N2CCN(C(=O)c3ccc4c(c3)OCCO4)CC2C)c1 (configuration not stated)	none
COc1ccc(C=C2SC(=S)NC2=O)cc1	none (no result: PHOSPHO1 block, KCNK9 inh, hERG rescue, KCNQ1 block, KCNQ1 act)
COc1cc(/C=N/NC(=O)c2ccc([N+](=O)[O-])cc2Cl)cc(Br)c1O	none
CCOC(=O)c1c(SCC(=O)Nc2nc(C)cs2)nc(=O)[nH]c1C	none
O=C(COC(=O)Cn1cnc2ccccc2c1=O)Nc1ccccc1Sc1ccc(Cl)cc1	none
COc1ccc(CN(C)C(=O)CNC(=O)Cc2cccc3ccccc23)c(OC)c1OC	none
CC(C)(C)OC(=O)NCCc1n[nH]c(=S)o1	none
CCc1ccccc1N(C)S(=O)(=O)c1ccc(-c2cc(C)no2)s1	KCNK3 block -9.9 | KCNK3 inh conf 113 | KCNK3 noninduced inactive
CC(=O)N(C1=C(Cl)C(=O)c2ccccc2C1=O)C1CCCCC1	KCNK3 block -12, KCNK9 inh -6.9 | KCNK3 inh conf 140 | KCNK3 noninduced 0.087
NC(=O)COC(=O)c1ccc2c(c1)S(=O)(=O)c1ccccc1C2=O	none
COCC(C)n1c(SCc2cc(C(=O)OC)c(C)o2)nc2ccccc2c1=O (configuration not stated)	KCNK3 block -8.88 | KCNK3 inh conf 90.0 | KCNK3 noninduced inactive
COc1ccc(O)c(C(=O)c2cnn(-c3ccc(Cl)cc3)c2)c1	KCNK3 block -12 | KCNK3 inh conf 92 | KCNK3 noninduced inactive
